Data on 2 compounds can be found in ChEMBL document CHEMBL1121715, “New antiarrhythmic agents. 4. 1'-(Aminoalkyl)-1,2,3,4-tetrahydronaphthalene-1-spiro-3'-pyrrolidine-2',5'-dione derivatives” (J Med Chem, 1981).

The species entered for series [1] is Mus musculus. In words: Percentage toxicity measured as ataxia. It counts as organism-based. As to conditions: in vivo. The essentials: (§1)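 Mice (groups of 10) were dosed sc with drug in 0.9% saline and watched for 20 min for overt toxicity (ataxia, convulsions, loss of righting reflex, death) before chloroform exposure.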
Series [2] deals with Canis familiaris. In words: % ectopic beats was measured in anesthetized dog at 0.053 dose. The series is classed as functional, Canis lupus familiaris, Heart. As to conditions: in the assay text read “unanesthetized” for “anesthetized”. A digest of the protocol: (§2)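 Adult female dogs (6.7–14.5 kg) had the left anterior descending coronary artery ligated in two stages the day before testing. Dogs were unanesthetized. Ectopic beats (% of ventricular rate) and mean arterial pressure were read at maximal antiarrhythmic effect against the cumulative dose.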

In series [3] the test system is Canis familiaris. In words: Ventricular rate was measured in anesthetized dog at 0.053 dose. The series is classed as functional, Canis lupus familiaris, Heart. As to conditions: in the assay text read “unanesthetized dog” for “anesthetized dog”. A digest of the protocol: (§3)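 Adult female dogs (6.7–14.5 kg) had two-stage ligation of the left anterior descending coronary artery the day before testing. After control ventricular rate, % ectopic beats and mean arterial pressure were recorded, the drug (HCl salt, isotonic solution) was infused iv without anesthesia at 0.1, 0.5 or 1.0 (mg/kg)/min, mostly 0.5. Infusion continued until the arrhythmia was abolished or cardiovascular/CNS toxicity appeared. Cumulative dose is given in mmol/kg; toxicity included convulsion and P-R prolongation ≥25%.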

The species entered for series [4] is Mus musculus. The experiment in a line: Percentage toxicity measured as loss of righting reflex. The note with it: in vivo. The series is classed as organism-based. The essentials: as §1
Series [5] has as its system Mus musculus. In words: Protection against chloroform induced arrhythmias was measured in mice after sc administration at given dose. It counts as functional. A digest of the protocol: (§4)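 Groups of 10 unanesthetized mice got sc injection of drug in 0.9% saline. After 20 min observation they were placed one by one in chloroform-vapor-saturated air. When breathing stopped, the thorax was opened and the heart inspected by eye; coordinated ventricular contractions counted as protected.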

For series [6], the system named is Canis familiaris. In words: MABP value was measured in anesthetized dog at 0.026 dose. It counts as functional, Canis lupus familiaris. The note with it: in the assay text read “unanesthetized dog” for “anesthetized dog”. The essentials: as §2
The test system of series [7] is Mus musculus. The experiment in a line: Protection against chloroform induced arrhythmias in mice after subcutaneous administration at 100 mg/kg dose. The series is classed as functional. The essentials: as §4
The species entered for series [8] is Canis familiaris. The experiment in a line: (§5) The dose at which toxicity was measured. The series is classed as organism-based, Canis lupus familiaris. The arrangement: unit: mmol/kg. As to conditions: dog, in vivo. A digest of the protocol:
as §3

For series [9], the species on record is Mus musculus. The experiment in a line: Percentage toxicity measured as convulsions. As to conditions: in vivo. The series is classed as organism-based. A digest of the protocol:
as §1

Series [10] in a line: Percentage toxicity measured as death of mice. The arrangement: concentration or dose not given beside the values. The series is classed as organism-based. As to conditions: mouse, in vivo; read-out: Death.
The species entered for series [11] is Canis familiaris. The series is described as §5. It counts as organism-based, Canis lupus familiaris. The note with it: dog, in vivo. The essentials: as §3
Series [12] relates to Canis familiaris. The experiment in a line: MABP value was measured in anesthetized dog at 0.053 dose. The series is classed as functional, Canis lupus familiaris. As to conditions: in the assay text read “unanesthetized dog” for “anesthetized dog”. A digest of the protocol:
as §3

The subject of series [13] is Canis familiaris. In words: Ventricular rate was measured in anesthetized dog at 0.026 dose. It counts as functional, Canis lupus familiaris, Heart.
The subject of series [14] is Canis familiaris. In words: % ectopic beats was measured in anesthetized dog at 0.026 dose. The series is classed as functional, Canis lupus familiaris, Heart. The note with it: in the assay text read “unanesthetized” for “anesthetized”. A digest of the protocol:
as §2

For series [15], the system named is Canis familiaris. In words: Ventricular rate was measured in anesthetized dog at 0.042 dose. The series is classed as functional, Canis lupus familiaris, Heart. The note with it: in the assay text read “unanesthetized dog” for “anesthetized dog”. The essentials:
as §3

The subject of series [16] is Canis familiaris. The experiment in a line: MABP value was measured in anesthetized dog at 0.005 dose. The series is classed as functional, Canis lupus familiaris. As to conditions: in the assay text read “unanesthetized dog” for “anesthetized dog”. A digest of the protocol: as §2
Series [17] concerns Canis familiaris. The experiment in a line: Blood level was measured in anesthetized dog at 0.029 dose. It counts as functional, Canis lupus familiaris.
In series [18] the test system is Canis familiaris. In words: MABP value was measured in anesthetized dog at 0.021d ose. The series is classed as functional, Canis lupus familiaris. As to conditions: in the assay text read “unanesthetized dog” for “anesthetized dog”. A digest of the protocol:
as §2

The subject of series [19] is Canis familiaris. The experiment in a line: Ventricular rate was measured in anesthetized dog at given 0.017 dose. As to conditions: in the assay text read “unanesthetized” for “anesthetized”. It counts as functional, Canis lupus familiaris, Heart. A digest of the protocol: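 Adult female dogs (6.7–14.5 kg) had ventricular arrhythmias from two-stage ligation of the left anterior descending coronary artery the day before. Ventricular rate (bpm) was read at maximal antiarrhythmic effect against cumulative dose.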

The species named for series [20] is Canis familiaris. The experiment in a line: Toxicity of blood level was measured. The series is classed as organism-based, Canis lupus familiaris. As to conditions: dog, in vivo. The essentials:
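In coronary-ligated conscious dogs under iv infusion, blood was sampled at toxicity. Drug was extracted with methylene chloride at pH 10.3 (ammonium citrate/ammonia) with another analogue as internal standard, then derivatized with heptafluorobutyrylimidazole. Assay was GC-FID on 3% JXR, quantified from drug/internal standard peak-height ratio against standard curves; results in μmol/mL.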

Series [21] has as its system Canis familiaris. The experiment in a line: Ventricular rate was measured in anesthetized dog at 0.021 dose. The series is classed as functional, Canis lupus familiaris, Heart. As to conditions: in the assay text read “unanesthetized dog” for “anesthetized dog”. A digest of the protocol:
as §3

For series [22], the species on record is Canis familiaris. The experiment in a line: The dose at which toxicity was measured. The series is classed as organism-based, Canis lupus familiaris. The note with it: dog, in vivo. A digest of the protocol: as §3
Series [23] has as its system Mus musculus. The experiment in a line: Protection against chloroform induced arrhythmias was measured in mice after sc administration at given dose. It counts as functional. As to conditions: Mus musculus, sc; read-out: ED50. The essentials:
as §4

Series [24] relates to Canis familiaris. In words: % ectopic beats was measured in anesthetized dog at 0.005 dose. The note with it: in the assay text read “unanesthetized” for “anesthetized”. It counts as functional, Canis lupus familiaris, Heart. A digest of the protocol:
as §2

In series [25] the test system is Canis familiaris. In words: MABP value was measured in anesthetized dog at 0.026 dose. The series is classed as functional, Canis lupus familiaris. The note with it: in the assay text read “unanesthetized dog” for “anesthetized dog”. The essentials: as §2
In series [26] the test system is Canis familiaris. The experiment in a line: MABP value was measured in anesthetized dog at 0.029 dose. The series is classed as functional, Canis lupus familiaris. The note with it: in the assay text read “unanesthetized dog” for “anesthetized dog”. The essentials: as §2
Series [27] concerns Canis familiaris. The experiment in a line: Ventricular rate was measured in anesthetized dog at 0.029 dose. It counts as functional, Canis lupus familiaris, Heart. The note with it: in the assay text read “unanesthetized dog” for “anesthetized dog”. The essentials:
as §3

In series [28] the test system is Canis familiaris. In words: Ventricular rate was measured in anesthetized dog at 0.005 dose. It counts as functional, Canis lupus familiaris, Heart. As to conditions: in the assay text read “unanesthetized dog” for “anesthetized dog”. The essentials:
as §3

Series [29] concerns Canis familiaris. In words: MABP value was measured in anesthetized dog at 0.042 dose. The series is classed as functional, Canis lupus familiaris. The note with it: in the assay text read “unanesthetized dog” for “anesthetized dog”. The essentials:
as §3

Series [30] concerns Canis familiaris. In words: % ectopic beats was measured in anesthetized dog at 0.042 dose. It counts as functional, Canis lupus familiaris, Heart. The note with it: in the assay text read “unanesthetized” for “anesthetized”. The essentials:
as §2

Series [31] relates to Canis familiaris. The experiment in a line: % ectopic beats was measured in anesthetized dog at 0.026 dose. The series is classed as functional, Canis lupus familiaris, Heart. The note with it: in the assay text read “unanesthetized” for “anesthetized”. The essentials: as §2
Series [32] relates to Canis familiaris. The experiment in a line: % ectopic beats was measured in anesthetized dog at 0.021d ose. The series is classed as functional, Canis lupus familiaris, Heart. The note with it: in the assay text read “unanesthetized” for “anesthetized”. A digest of the protocol: as §2
For series [33], the species on record is Canis familiaris. In words: Toxicity of the compound. It counts as organism-based, Canis lupus familiaris. The note with it: dog, in vivo. The essentials:
as §3

Series [34] relates to Canis familiaris. In words: % ectopic beats was measured in anesthetized dog at 0.029 dose. The series is classed as functional, Canis lupus familiaris, Heart. As to conditions: in the assay text read “unanesthetized” for “anesthetized”. The essentials: as §2
Series [35] relates to Canis familiaris. In words: MABP value was measured in anesthetized dog at 0.017 dose. The series is classed as functional, Canis lupus familiaris. The note with it: in the assay text read “unanesthetized dog” for “anesthetized dog”. A digest of the protocol: as §2
For series [36], the species on record is Canis familiaris. The experiment in a line: Blood level was measured in […] at 0.017 dose. The series is classed as functional, Canis lupus familiaris.
The subject of series [37] is Canis familiaris. The experiment in a line: % ectopic beats was measured in anesthetized dog at 0.017 dose. It counts as functional, Canis lupus familiaris, Heart. As to conditions: in the assay text read “unanesthetized” for “anesthetized”. A digest of the protocol: as §2

Several values for one entry are separate records, joined by “and”; a condition that tells them apart may be missing. Equal entries are not always repeated.

As to `CCN(CC)CCN1C(=O)CC2(CCCc3ccc(O)cc32)C1=O` (centres undefined), the Ataxia in the series filed under Mus musculus [1] was 0%. In addition, the Etopic beats in the series on Canis familiaris [2] worked out at 7%; in the series with Canis familiaris [14], 3%. For the same compound, the values for the Ventricular rate in the series with Canis familiaris [3] and in the series with Canis familiaris [13] were 102 beats min-1 and 132 beats min-1, respectively. In addition, in the series listed under Mus musculus [4], the “Loss of righting reflex” value stood at 0%. Further, the ED50 (in general, the dose that gives a 50% effect, or the effect in half of the subjects) with Mus musculus [5] turned out to be 150 µmol/kg. The MABP with Canis familiaris [6] was determined as 130 mmHg; in the series on Canis familiaris [12], 135 mmHg. Also, in the series on Mus musculus [7], the Protection is given as 90%. Moreover, the Cumulative dose in the series filed under Canis familiaris [8] worked out at 0.026 mM/kg; in the series filed under Canis familiaris [11] it was 0.042. Further, the Convulsion in the series listed under Mus musculus [9] worked out at 0%. Besides, the mortality in series [10] is 0%.

`CCN(CC)CCCCN1C(=O)CC2(CCCc3ccc(O)cc32)C1=O` (centres undefined): the Ventricular rate with Canis familiaris [15] amounted to 147 beats min-1; in the series with Canis familiaris [19], 153 beats min-1; in the series on Canis familiaris [21], 168 beats min-1; in the series on Canis familiaris [27], 141 beats min-1; in the series with Canis familiaris [28], 162 beats min-1; in the series with Canis familiaris [13] it was 132 beats min-1. Besides, the MABP stood at 80 mmHg with Canis familiaris [16]; 70 mmHg with Canis familiaris [18]; 90 mmHg in the series on Canis familiaris [25]; 90 mmHg in the series with Canis familiaris [26]; 100 mmHg in the series on Canis familiaris [29]; 95 mmHg with Canis familiaris [35]. The Ataxia in the series filed under Mus musculus [1] is on record as 0%. In addition, the Blood level in the series on Canis familiaris [17] was 0.007 uM ml-1; in the series filed under Canis familiaris [20], over 28 µM; in the series listed under Canis familiaris [33] it was 0.01 uM ml-1; in the series filed under Canis familiaris [36] it was 0.016 uM ml-1. Further, in the series listed under Mus musculus [4], the “Loss of righting reflex” value is recorded as 0%. In addition, the Cumulative dose in the series filed under Canis familiaris [22] was 0.063; in the series filed under Canis familiaris [8], > 0.058 and > 0.126. The ED50 in the series on Mus musculus [23] came to 130 µmol/kg. For the same compound, the Etopic beats in the series on Canis familiaris [24] is recorded as 2%; with Canis familiaris [30], 0%; with Canis familiaris [31], 0%; with Canis familiaris [32] it was 0%; with Canis familiaris [34], 0%; with Canis familiaris [37], 2%. The same compound showed a Protection with Mus musculus [7] of 100%. Also, in the series filed under Mus musculus [9], the Convulsion was found to be 0%. The mortality in [10] amounted to 0%.
